Bfl-1 A1 inh: inhibitors of the anti-apoptotic protein A1, read as caspase activation | MEF A1-2A-BIM cells, Caspase-Glo 3/7 luminescence, 3 h; percent of clofoctol response, vehicle zero | caspase activation, % (concentration not given with the values) | actives 0.066% (n = 330,000) | AID 2462;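 active = over half of replicate activation scores above 10%, or exactly half above 10 with the replicate mean above 10; inconclusive = replicate mean below 10 yet half the replicates above 10; inactive = over half of replicates below 10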
HKDC1 inhibitor: HKDC1 (human) hexokinase inhibition; Q2TB90; recombinant HKDC1, G6PDH/diaphorase resazurin coupled fluorescence; inhibition, % at 20 µM; actives 0.16% (n = 340,000); AID 493160;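 active = inhibition above about 35% when tested at 20 µM, limit read from the data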
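Test system: Recombinant HKDC1 (HK5) hexokinase enzyme, produced in-house | Input: HKDC1 at 5 µg/mL | Buffer or medium: Tris pH 8.0 buffer with MgCl2, Tween-20, BSA, BME | Schedule: 90 min reaction incubation at room temperature, dark | Technique: Resazurin-to-resorufin fluorescence via G6PDH and diaphorase coupling, 525/613 nm | Controls: DMSO wells with and without enzyme mix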
ATG4B inhibitor: ATG4B (human) cysteine protease inhibition; actives 0.51% (n = 340,000); AID 504462; ATG4B cleavage of LC3-PLA2, NBD-HPC fluorescence, 1 h; Q9Y4P1; inhibition, % at 8.33 µM; in the data active = inhibition above about 40%
Target sequence (Q9Y4P1 whole entry, looked up): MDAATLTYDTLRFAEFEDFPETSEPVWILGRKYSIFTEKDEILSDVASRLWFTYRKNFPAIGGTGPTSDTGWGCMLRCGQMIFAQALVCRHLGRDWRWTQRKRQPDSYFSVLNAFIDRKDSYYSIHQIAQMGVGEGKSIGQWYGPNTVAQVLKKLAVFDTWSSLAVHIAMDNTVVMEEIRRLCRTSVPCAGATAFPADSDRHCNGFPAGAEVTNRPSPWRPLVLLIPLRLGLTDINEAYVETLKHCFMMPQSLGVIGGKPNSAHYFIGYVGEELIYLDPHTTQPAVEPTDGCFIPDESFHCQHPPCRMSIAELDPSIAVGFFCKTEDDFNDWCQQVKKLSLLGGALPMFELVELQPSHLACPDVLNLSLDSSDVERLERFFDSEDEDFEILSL
HDAC3 inhib: blocks human histone deacetylase 3 | recombinant HDAC3, fluorogenic peptide/trypsin coupled, fluorescence | actives 0.15% (n = 320,000) | O15379 | inhibition, % at 8.3 µM; in the data active = inhibition above about 26%, passing the limit was not always enough; inconclusive = no clear call, values can overlap the other calls
AI-2 QS modul: Vibrio harveyi AI-2 quorum sensing modulation; Vibrio harveyi JMH597 AI-2 luminescence/OD600 ratio, 9 h; hits give low values; strain lacks LuxN and CqsS sensors; 0 = neutral-control median; activity change, % at 7.5 µM; actives 0.4% (n = 300,000); in the data active = activity change below about -75%, passing the limit was not always enough; inconclusive = no clear call, values can overlap the other calls;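 note: luminescence divided by OD600 gain over 9 h not by final OD600 alone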
LANA-H2B inh: blocks KSHV LANA binding to histone H2A/H2B; AID 2629; cell-free LANA-H2A/H2B peptide, fluorescence polarization; actives 0.6% (n = 320,000); inhibition, % (no concentration beside the values); Q9QR71; in the data active = inhibition mostly above about 10%, no sharp cut-off; inactive = mostly below about 6.7%
ATG4B conf: ATG4B (human) inhibition, single-dose confirmed; AID 504757; shares compounds with ATG4B inhibitor; actives 92% (n = 320); ATG4B protease fluorescent substrate cleavage assay; inhibition, % at 8.33 µM; in the data active = inhibition above about 39%
PLA2 counter: PLA2 (human) inhibition in ATG4B counter-screen | shares compounds with ATG4B inhibitor | purified PLA2, NBD-C6-HPC fluorescence, 45 min | inhibition, % at 8.33 µM | actives 66% (n = 1,600) | AID 588402; in the data active = inhibition above about 50%
A number is an active result. Hits are enriched below; roughly 1.8% of the tested compounds scored in any of these assays.

How did CN1C/C(=C/c2ccncc2)C(=O)/C(=C/c2ccncc2)C1 do in these assays?
Bfl-1 A1 inh: inactive; HKDC1 inhibitor: inactive; ATG4B inhibitor: inactive; HDAC3 inhib: inactive; LANA-H2B inh: inactive

How did O=C(Nc1sc(-c2ccccc2)cc1C(=O)O)c1ccccc1 do in these assays?
Bfl-1 A1 inh: inactive; HKDC1 inhibitor: inactive; ATG4B inhibitor: 68; HDAC3 inhib: inactive; AI-2 QS modul: inactive; LANA-H2B inh: inactive; PLA2 counter: 81

Results for CC(C)(C)c1ccc(-c2nc(C#N)c(N3CCC(C(N)=O)CC3)o2)cc1 ?
Bfl-1 A1 inh: inactive; HKDC1 inhibitor: inactive; ATG4B inhibitor: 56; HDAC3 inhib: inactive; AI-2 QS modul: inactive; LANA-H2B inh: inactive; PLA2 counter: 56

What do the screens show for `CCN1CCN(CCCNC(=O)CCC(=O)N2CCOc3ccccc32)CC1`?
Bfl-1 A1 inh: inactive; HKDC1 inhibitor: inactive; ATG4B inhibitor: inactive; HDAC3 inhib: inactive; AI-2 QS modul: inactive; LANA-H2B inh: inactive

What do the screens show for `Cn1cc(SCC(=O)NC2CCCCC2)c2ccccc21`?
Bfl-1 A1 inh: inactive; HKDC1 inhibitor: inactive; ATG4B inhibitor: inactive; HDAC3 inhib: inactive; AI-2 QS modul: inactive; LANA-H2B inh: inactive

Results for O=C(c1cnn(C(=O)COc2ccc(Cl)cc2)c1)c1ccccc1O ?
Bfl-1 A1 inh: inactive; HKDC1 inhibitor: inactive; ATG4B inhibitor: 56; HDAC3 inhib: inactive; AI-2 QS modul: inactive; LANA-H2B inh: inactive; PLA2 counter: 60

How did CCN1CCN(C(=O)N2CCOCC2)CC1 do in these assays?
Bfl-1 A1 inh: inactive; HKDC1 inhibitor: inactive; ATG4B inhibitor: inactive; HDAC3 inhib: inactive; AI-2 QS modul: inactive; LANA-H2B inh: inactive

How did COC(=O)Nc1ccc2ccc3c(NC(=O)OC)ccc4ccc1c2c43 do in these assays?
HKDC1 inhibitor: inactive; ATG4B inhibitor: inactive

What do the screens show for `CC1CC(C)CN(C(=O)c2ccc3c(c2NCCO)C(=O)c2ccccc2C3=O)C1` (stereo not given)?
Bfl-1 A1 inh: inactive; HKDC1 inhibitor: inactive; ATG4B inhibitor: 59; HDAC3 inhib: inactive; AI-2 QS modul: inactive; LANA-H2B inh: inactive; PLA2 counter: 67

How did O=C(O)Cc1sc(NC2CCCCC2)nc1-c1ccc(Cl)cc1 do in these assays?
Bfl-1 A1 inh: inactive; HKDC1 inhibitor: inactive; ATG4B inhibitor: 54; HDAC3 inhib: inactive; AI-2 QS modul: inactive; LANA-H2B inh: inactive; ATG4B conf: 65; PLA2 counter: inactive

Results for Cc1c(Cl)cccc1Nc1ccccc1C(=O)O ?
Bfl-1 A1 inh: inactive; HKDC1 inhibitor: inactive; ATG4B inhibitor: 44; HDAC3 inhib: inactive; AI-2 QS modul: inactive; LANA-H2B inh: inactive; ATG4B conf: 57; PLA2 counter: inactive

How did CC1=CCC[C@@H]2[C@@](C)(CC/C(C)=C/C(=O)O)[C@H](C)CC[C@@]12C do in these assays?
Bfl-1 A1 inh: inactive; HKDC1 inhibitor: inactive; ATG4B inhibitor: 79; HDAC3 inhib: inactive; AI-2 QS modul: inactive; LANA-H2B inh: inactive; PLA2 counter: 81

Results for CCOC(=O)c1c(N2C(=O)Nc3cc(Cl)c(Cl)cc3N2O)sc2c1CCCCC2 ?
Bfl-1 A1 inh: inactive; HKDC1 inhibitor: inactive; ATG4B inhibitor: 77; HDAC3 inhib: inactive; LANA-H2B inh: inactive; PLA2 counter: 92

What do the screens show for `O=C(CSc1nnc(CNC(=O)c2c(F)cccc2F)o1)NCc1ccco1`?
Bfl-1 A1 inh: inactive; HKDC1 inhibitor: inactive; ATG4B inhibitor: inactive; HDAC3 inhib: inactive; AI-2 QS modul: inactive; LANA-H2B inh: inactive

How did CC(C)c1ccc(NC(=O)COc2ccccc2)cc1 do in these assays?
Bfl-1 A1 inh: inactive; HKDC1 inhibitor: inactive; ATG4B inhibitor: inactive; HDAC3 inhib: inactive; AI-2 QS modul: inactive; LANA-H2B inh: inactive

Screens from PubChem BioAssay.
